Laboratory results from PubChem BioAssay AID504490 (NMMLSC, 2011).
About 1,100 (0.32%) of roughly 340,000 compounds were called active. This is one part of a sample in which actives are shown more often than they occur.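 Rule for the calls: active = inhibition above a set limit, near 3 SD of compounds lacking own fluorescence (cut at about 54% in these data); inactive = the rest.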

test system: beta-arrestin 1 C-terminal peptide binding to AP2 beta2-adaptin appendage (human); assay: inhibitors of beta-arrestin/AP2 binding, primary screen, biochemical, GPCR trafficking, flow cytometry (AID 504490); settings: FITC-arrestin peptide / GST-AP2 beads, at 10 µM, stronger effect = higher value, AP2 beta2 appendage carries R879A mutation;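 note: plate controls were DMSO wells for no effect and 5 µM unlabelled arrestin peptide for full effect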
How it was run: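 System: GST-AP2 R879A glutathione beads. Medium: PBS with 0.05% Tween 20 and 0.1% BSA. Also added: FITC-arrestin peptide, 50 nM. Incubation: 12 min plus 1 h, RT. Measured by: high-throughput flow cytometry of beads, ex 488, em 535 nm. Evaluation: percent drop in bead-associated FITC signal.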

inhibition, active:
CC(=O)NCCNC(=O)c1cc(-c2cccc3ccccc23)nc2ccccc12 60.3%
Cc1cc(C(=O)OCC(=O)c2c(N)n(C)c(=O)n(C)c2=O)c(C)o1 104%
Cc1ccc(S(=O)(=O)N2CCN(C(=O)c3ccccc3-c3nc4ccccc4s3)CC2)c(C)c1 66.5%
Cc1ccc(Nc2ccc(C(N)=O)cc2[N+](=O)[O-])cc1 54.7%
Cc1ccc(OCCCCc2c(C)n[nH]c2C)cc1 65.1%
CC(C)C[C@H](NC(=O)N1CCn2c1nc1ccccc12)C(=O)NC1CC1 60.8%
CCOc1ccc(C(=O)NC2CCN(CC(=O)NCc3cccs3)CC2)cc1 54.6%
CC(C)c1nnc(NC(=O)CCC(=O)N2CCN(c3cccc(Cl)c3)CC2)s1 59.1%
CN(C)c1ccc(NC(=O)c2ccncc2)c2ccccc12 57.2%
Cc1ccc(S(=O)(=O)N2CCCCC2)cc1NC(=O)c1cccnc1 65.4%
C/C(=N\Nc1ccc([N+](=O)[O-])cc1)c1ccc(-n2nncc2C(C)(C)C)cc1 93.7%

inhibition, inactive:
N#CCCN(C(=O)COC(=O)c1ccc(S(=O)(=O)N2CCCCCC2)cc1)c1ccccc1 -3.59%
COC(=O)[C@H](C(C)C)n1c(C)c(C(C)=O)c(C(C)=O)c1C -0.72%
Cc1ccc(NC(=O)CN2CCC3(O)CCCCC3C2c2ccc3c(c2)OCO3)c(C)c1 (stereo unspecified) 1.75%
CCC1(CC)NC(=O)N(CC(=O)OCC(=O)NC(=O)c2ccccc2)C1=O 5.01%
CCOc1ccccc1Nc1ccc(C(=O)O)cc1[N+](=O)[O-] 35.8%
CN(CCc1cn[nH]c1)C(=O)CC1C(=O)NCCN1Cc1cccc(Oc2ccccc2)c1 (stereo unspecified) 9%
Cc1ccc(C(=O)CN2C(=O)NC3(CCOc4ccccc43)C2=O)s1 (stereo unspecified) -5.1%
O=C(C1CCCN1S(=O)(=O)c1ccc(Br)cc1)N1CCOCC1 (stereo unspecified) -2.49%
Cc1coc2c(O)cc3c(c12)OC1(N2CCCCC2)C(=O)NCCCC31 (stereo unspecified) 9.81%
CCOc1ccccc1C1CC(c2ccc(Cl)cc2)Nc2nc(N)nn21 (stereo unspecified) 10.8%
Cc1ccc(N=C2NC(=O)/C(=C/C=C/c3ccco3)S2)cc1C 42.9%
COc1ccc(C2c3[nH]c4ccccc4c3C[C@H]3C(=O)N(CC(C)C)CC(=O)N23)c(OC)c1 (stereo partly specified) -2.46%
O=C(NCCc1ccccn1)c1cc(-c2ccc(Cl)cc2)nc2ccccc12 13.5%
CC12COC3(C(=O)Nc4ccc(Cl)cn4)CC1CCC32C (stereo unspecified) 1.37%
CCCCNc1nc2c(c(=O)n(C)c(=O)n2C)n1Cc1cccc(OC)c1 13.6%
O=C(OCc1nc2ccccc2[nH]1)C1CCCCC1 -0.04%
COc1cccc(C2SCC(=O)N2c2cccc(C)c2)c1OC (stereo unspecified) 3.87%
Cc1ccccc1NC(=O)CCNS(=O)(=O)c1ccc2[nH]c(=O)oc2c1 -8.2%
Cc1cc(/C=C2/SC(=O)N(CC(=O)N3CCCC3)C2=O)c(C)n1C -9.22%
O=C(NCCc1ccc(Cl)cc1)C1CC(=O)N(C2CCCCC2)C1 (stereo unspecified) 6.36%
Cc1cccc(C(=O)OC(C)CN2CCCC2)c1 (stereo unspecified) 14.8%
CCc1cccc(C)c1NC(=S)N(CCCN1CCN(C)CC1)Cc1cccs1 -5.26%
COc1ccc(C2NC(=O)c3ccccc3N2)cc1 (stereo unspecified) 26.1%
CC(Oc1ccccc1)C(=O)Nc1c2c(nn1-c1ccccc1)CS(=O)C2 (stereo unspecified) 4.67%
CC(=O)c1c(C)[nH]c(C(=O)COC(=O)CCOc2ccc(C)cc2)c1C 5.24%
CC(=O)N1C(=O)/C(=C2\SC(=S)N(NC(=O)c3ccc(O)cc3)C2=O)c2ccccc21 7.23%
Cc1ccc(S/C(=N\S(=O)(=O)c2ccc(Cl)cc2)c2ccccc2)cc1 2.53%
COc1cccc(CNC(=O)C2CC(=O)N(C3CCCCCCC3)C2)c1 (stereo unspecified) -10.2%
OCCN1CCOCCOCCN(CCO)CCN(CCO)CC1 -4.2%
Cn1c(=O)c2sccc2n(Cc2ccc(Br)cc2)c1=O -7.24%
COC(=O)C1=C(C(=O)OC)C2(OC1c1ccc(Br)cc1)C(=O)c1ccccc1C2=O (stereo unspecified) 7.98%
COc1cc(Cl)ccc1OCc1cc(C(=O)N(C)CCc2c(C)n[nH]c2C)no1 -14.3%
Cc1cc(/C=C2\SC(=Nc3ccc(N4CCOCC4)cc3)N(C)C2=O)c(C)n1-c1cccnc1 -3.18%
CC(=O)NC(C)c1nc2ccccc2n1Cc1ccccc1F (stereo unspecified) -8.31%
COC(=O)C1=C(C)N(C)C(C)=C(C(=O)OC)C1c1cccc(Br)c1 -3.12%
CC1CN(C(=O)c2ccccc2NS(=O)(=O)c2cccc([N+](=O)[O-])c2)CC(C)O1 (stereo unspecified) 2.09%
CCc1ccccc1OCC(=O)Nc1ccc(C)c(S(=O)(=O)N2CCCCCC2)c1 10.8%
CCc1ccc(NC(=O)Nc2ccncc2)cc1 0.23%
Cc1ccc(S(=O)(=O)N2CCN(C(=O)Cn3c(=O)cnc4ccccc43)CC2)c(C)c1 -13.3%
CCc1ccccc1N(CC(=O)NCC1CCCO1)C(=O)CCC(=O)Nc1nccs1 (stereo unspecified) -16.6%
CCC(C(=O)OC)n1cnc2scc(-c3ccc(C)cc3)c2c1=O (stereo unspecified) -1.08%
COc1ccc2c(CC(=O)N3CCc4cc(OC)c(OC)cc4C3)coc2c1 -6.31%
CCOc1ccccc1-c1cc(C(=O)N/N=C(\C)c2cccnc2)c2ccccc2n1 -0.49%
COc1ccccc1CNC(=O)c1cc(=O)c2ccccc2o1 2.61%
COc1ccc(NC(=O)c2sc(N3CCOCC3)nc2-c2ccccc2)c(OC)c1 18.7%
